Source: PubChem
HNF4A DNA FP – change in binding of human HNF4 alpha to DNA; actives 0.3% (n = 360,000); activity change, % at 10 µM; P41235; HNF4a-FITC DNA binding, fluorescence polarization, 1 h; in the data active = activity change above about 30%, passing the limit was not always enough
TPT1 inhibitor – blocks Candida albicans tRNA 2'-phosphotransferase; recombinant caTPT1, FP RNA substrate dephosphorylation; inhibition, % at 5 µM; actives 0.81% (n = 300,000); AID 1962;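 active = inhibition above the mean of all tested compounds plus 3 SD, set per screening campaign, cut at about 24% in these data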
Rev-erbA mod – modulates human Rev-erb alpha binding to DNA | Rev-erbα–FITC-DNA binding, fluorescence polarization, 90 min | activity, % at 10 µM | actives 0.79% (n = 370,000) | AID 1259318;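 active = activity above about 14%, limit read from the data; passing the limit was not always enough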
CSN inh – CSN deneddylation inhibition; Q92905; Purified CSN, SCF-Nedd8-OG deneddylation, fluorescence polarization; inhibition, % at 12.5 µM; actives 0.38% (n = 360,000);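 active = pattern-corrected inhibition above about 35%, with an unprinted fluorescence ratio check between 0.5 and 1.5, limit read from the data, passing the limit was not always enough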
Target sequence (Q92905 whole entry, looked up, one chain of several): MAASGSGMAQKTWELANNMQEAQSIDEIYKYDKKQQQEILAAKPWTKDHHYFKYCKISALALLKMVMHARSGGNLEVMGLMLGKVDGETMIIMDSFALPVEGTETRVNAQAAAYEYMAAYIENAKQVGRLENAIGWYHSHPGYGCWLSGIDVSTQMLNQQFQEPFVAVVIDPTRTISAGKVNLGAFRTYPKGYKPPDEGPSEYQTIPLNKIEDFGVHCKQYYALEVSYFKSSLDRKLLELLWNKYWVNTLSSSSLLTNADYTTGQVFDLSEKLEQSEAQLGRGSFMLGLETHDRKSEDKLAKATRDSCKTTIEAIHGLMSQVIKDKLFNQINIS
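Test system: purified human Csn5 enzyme expressed in HEK293T cells. Amount: 0.24 nM enzyme. Reagent: SCFSkp2-Nedd8OG substrate at 10 nM final. Schedule: 90 min incubation of compound, enzyme and substrate at room temperature. Detection: fluorescence polarization. Read-out: % inhibition of substrate cleavage by Csn5.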
caTPT1 confirm – confirmation of Candida albicans TPT1 inhibitors | shares compounds with TPT1 inhibitor | recombinant caTPT1, fluorescence polarization, RNase T1 coupled | inhibition, % at 5 µM | actives 74% (n = 2,400) | AID 2149;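 active = inhibition above the primary screen limit, the mean inhibition of all tested compounds plus 3 SD, cut at about 25% in these data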
RNase T1 counter – RNase T1 inhibition in TPT1 counter-screen; shares compounds with TPT1 inhibitor; RNase T1 cleavage, fluorescence polarization, 1536-well; inhibition, % at 5 µM; actives 83% (n = 2,400);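 active = inhibition above the solvent-only control well mean plus 3 SD, limit set per screening run, cut at about 23% in these data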;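 note: inhibitors block cleavage so intact labeled substrate keeps polarization high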
Target sequence (P00651 whole entry, looked up): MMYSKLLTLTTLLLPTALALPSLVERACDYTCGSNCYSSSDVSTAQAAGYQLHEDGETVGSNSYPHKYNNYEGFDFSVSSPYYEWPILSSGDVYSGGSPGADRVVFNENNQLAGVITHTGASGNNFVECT
A number is an active result; – = inactive; · = no result given. Hits are enriched below; roughly 1.7% of the tested compounds scored in any of these assays.

SMILES	HNF4A DNA FP	TPT1 inhibitor	Rev-erbA mod	CSN inh	caTPT1 confirm	RNase T1 counter
CCCCNc1cc(NC(C)=O)cc2cc(OC)c(OC)cc12	–	70	–	–	61	73
O=c1[nH]ncc2c3ccccc3n(Cc3cccc(Cl)c3)c12	63	69	–	–	157	137
Cc1c(N=C/C=C2/N(C)c3ccccc3C2(C)C)c(=O)n(-c2ccccc2)n1C	–	42	–	–	37	48
COc1cc2c(cc1OC)-c1cc(OCCN3CCOCC3)nc(=O)n1CC2	–	25	–	–	32	44
CCCCNC(=O)C[C@@H]1C(=O)N(CCc2ccc(Cl)cc2)/C2=C/CCCCC[C@@]21C(=O)OCC	·	·	–	·	·	·
Cc1ccccc1NC(=O)CSc1nc2c(c(-c3ccco3)c1C#N)CCCC2	–	–	–	–	·	·
Cc1ccc(/C=C(\C#N)C(=O)Nc2c(C)cccc2C)s1	–	30	–	35	41	53
COc1ccc(-c2nc3ccc(C)cn3c2Cc2ccccc2C(F)(F)F)cc1OC	·	·	–	·	·	·
CCc1ccc(/C=C/C(=O)c2cc(Br)ccc(=O)c2O)cc1	–	25	–	–	25	33
CC(=O)c1ccc(C(=O)Nc2sc3c(c2C(N)=O)CCN(Cc2ccccc2)C3)cc1	–	132	–	–	140	141
COc1cccc(C2CCCCN2Cc2nc(-c3ccc(C)o3)oc2C)c1 (centres undefined)	–	27.2	–	–	30.6	40.9
CCOC(=O)c1cc(-c2ccccc2)sc1NC(=O)C(C)(C)C	–	–	–	–	·	·
O=C(NCCNC(=O)c1ccco1)c1cccc(F)c1	–	46.9	–	–	–	–
C=CCN1C(=O)/C(=C2/Sc3ccccc3N2CC)SC1=S	–	–	–	–	·	·
Cn1c(=O)oc2cc(S(=O)(=O)N3CCN(C(=O)C4CCCO4)CC3)ccc21 (centres undefined)	·	·	–	·	·	·
O=C(CSc1nc2ccccc2s1)c1cc2ccccc2o1	–	55.6	–	–	–	25.1
O=C(O)c1ccc(N/N=C/C2=C(N3CCOCC3)C(=C\c3ccccc3)/CC2)cc1	35	101	–	–	119	124
CCOc1ccc(/C=C/C(=O)c2cc(Br)ccc(=O)c2O)cc1	–	24	–	–	32	41
Cn1c(N)c(C(=O)COC(=O)C2(c3ccc(F)cc3)CCCC2)c(=O)n(C)c1=O	–	–	–	–	·	·
O=C(N/N=C/c1sc2ccccc2c1O)c1cccc2ccccc12	75	136	–	–	143	134
O=C(O)c1ccccc1N/N=C\c1ccnc2ccccc12	–	24	–	–	–	30
Cn1ccnc1SCC(=O)c1cc2ccccc2o1	–	61.3	–	–	29.4	40.8
CCOC(=O)CN1C(=O)[C@]2(OCCC=C[C@H]2C)c2ccccc21	·	·	–	·	·	·
CC(C)(CO)[C@@H](O)C(=O)NCCCC(=O)O	·	·	–	·	·	·
CN1CCc2c(sc3c2C(=O)NC(c2cn(Cc4ccccc4)c4ccccc24)N3)C1 (centres undefined)	52	67	–	–	75	85
SMILES	HNF4A DNA FP	TPT1 inhibitor	Rev-erbA mod	CSN inh	caTPT1 confirm	RNase T1 counter
CCCOC(=O)c1ccc(NC(=O)Cc2cccs2)cc1	–	–	–	–	·	·
NC(=O)c1c(NC(=O)c2ccc(S(=O)(=O)N3CCOCC3)cc2)sc2c1CCCCC2	–	–	–	–	·	·
C=CCn1c(=O)/c(=C2/Sc3ccccc3N2CC)s/c1=C1/C(=O)NN=C1C	·	43.8	·	·	48.2	59.5
CCOC(=O)C1=CCN(S(=O)(=O)c2ccc(Br)cc2)C1c1ccc(Br)cc1 (centres undefined)	·	·	–	·	·	·
O=C1NC(=S)N/C1=C\c1ccc(N2CCOCC2)cc1	–	26	–	–	26	33
CCC(=O)c1ccc(N2CCN(C(=O)c3ccc(F)cc3)CC2)c(F)c1	–	–	–	–	·	·
COc1ccc(-n2nc3ccc(N)cc3n2)cc1Cl	–	–	–	–	·	·
O=c1c(O)c(-c2cccs2)oc2ccccc12	–	25	–	–	25	36
C[C@H](O)[C@@H]1C(=O)N2CCc3c([nH]c4cccc(-c5ccccc5)c34)[C@@H]2C[C@@H]1N(C)C(=O)OCc1ccccc1	·	·	–	·	·	·
O=C(NC1CCCCC1)c1cccc2c1C(=O)c1ccc(N3CCCC3)cc1S2(=O)=O	–	·	–	–	·	·
Cc1ccc(C2=NN(S(C)(=O)=O)C(c3cccs3)C2)cc1 (centres undefined)	–	–	–	–	·	·
